Assay results published in article PMC3232455 (Molecular therapy : the journal of the American Society of …, 2011).

What was measured:
HeLa and glioma cells = details: cited from earlier work
CLL cells = test: MTT cell viability assay in primary CLL samples; type: cell-based, human; details: six fresh primary CLL patient samples, 24 hours with 0-20 μM peptide
Procedure, shortened: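 Human PBMCs isolated from fresh patient blood by density centrifugation and kept in RPMI 1640 with 10% FBS and penicillin/streptomycin. Seeded at 3 × 10^5 cells/well with 0–20 µmol/l unlabelled test peptide under tissue-culture conditions, then MTT read-out. Viability expressed as percentage of untreated controls.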

Substance | Cell uptake and distribution (in words) (HeLa and glioma cells) | Cell viability (in words) (CLL cells)
FFLIPKG-R8 | diffusely label the cytoplasm within five minutes | 
NH2-asrslhslaG-Ahx-rrrrrrrrGC-COOH [asr-a-r8] |  | no loss of viability
